Source: ChEMBL document CHEMBL3286272, “Synthesis, biological, and biophysical studies of DAG-indololactones designed as selective activators of RasGRP” (Bioorg Med Chem, 2014)
Calls of active or inactive are those of the source. No cut-off for these calls is given here.

Columns and labels:
[1] = molecular target: T1, Ras guanyl-releasing protein 3 (Homo sapiens, UniProt Q8IV61); experiment: Displacement of [3H]PDBu from recombinant human GFP-tagged RasGRP3 expressed in Escherichia coli BL21 after 5 mins by scintillation counting analysis in presence of phosphatidylserine
T1 sequence (Q8IV61 whole entry): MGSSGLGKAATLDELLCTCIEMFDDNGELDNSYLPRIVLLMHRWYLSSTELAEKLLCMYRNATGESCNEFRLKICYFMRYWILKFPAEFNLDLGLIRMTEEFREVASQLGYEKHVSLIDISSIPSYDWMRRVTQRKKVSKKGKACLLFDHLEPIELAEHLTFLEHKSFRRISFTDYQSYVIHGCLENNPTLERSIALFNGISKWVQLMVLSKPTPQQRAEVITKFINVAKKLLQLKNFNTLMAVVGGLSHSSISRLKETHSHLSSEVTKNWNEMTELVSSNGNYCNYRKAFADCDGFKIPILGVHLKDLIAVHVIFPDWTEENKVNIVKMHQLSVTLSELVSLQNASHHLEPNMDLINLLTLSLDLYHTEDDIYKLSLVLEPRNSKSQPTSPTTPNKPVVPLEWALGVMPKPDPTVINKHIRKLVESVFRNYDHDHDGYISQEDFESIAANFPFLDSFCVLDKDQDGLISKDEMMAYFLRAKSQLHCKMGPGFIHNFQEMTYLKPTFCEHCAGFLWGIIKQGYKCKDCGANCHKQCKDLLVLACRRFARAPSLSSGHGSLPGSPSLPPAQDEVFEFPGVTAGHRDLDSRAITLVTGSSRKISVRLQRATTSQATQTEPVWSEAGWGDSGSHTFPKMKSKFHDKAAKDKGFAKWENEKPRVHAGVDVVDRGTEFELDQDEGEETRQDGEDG
Outline: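 Competition for [3H]PDBu binding to RasGRP3 with 100 μg/ml phosphatidylserine present, run at 18°C to optimize stability. Values are mean ± SEM of triplicate independent experiments.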

[2] = Binding affinity to 9:1 DMPG/DMPC giant vesicle at 6.05 uM by fluorescence emission spectra analysis; conditions: in the assay text read “9:1 DMPC/DMPG” for “9:1 DMPG/DMPC”
Outline: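 Intrinsic 1-methylindole emission of 6.05 μM compound in Tris/sucrose/KCl buffer pH 7.4 was recorded at 27°C while titrating with DMPC/DMPG giant vesicles (5–30 μL), with excitation at each compound's own wavelength. Vesicle light scattering was under 5% of the signal.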

[3] = molecular target: T2, Ras guanyl-releasing protein 3 (Homo sapiens) (UniProt Q8IV61); experiment: Activation of RasGRP3 in human Ramos cells assessed as ERK1/2 phosphorylation at 10000 nM after 30 mins by Western blot analysis; format: cell-based
T2 sequence (whole entry): T1 sequence (Q8IV61 whole entry)
Outline: (§1)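 Ramos cells in RPMI-1640 with 10% FBS and 1% L-glutamine, plated at 300,000 cells/ml, were exposed after 24 h to 0.01, 0.1, 1 and 10 μM compound for 30 min. Lysates were made in PBS with 0.5% Triton X-100 and sonicated. 7.5 μg protein was run on 10% Tris-glycine gels, blotted to nitrocellulose, probed overnight with phospho-specific primary antibodies and detected by ECL.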

[4] = molecular target: Protein kinase C delta type (Homo sapiens) (UniProt Q05655); experiment: Activation of PKC-delta in HEK293 cells overexpressing RasGRP3 assessed as protein phosphorylation at S299 at 0.1 to 30 uM after 30 mins by Western blot analysis; format: cell-based
Chain of Protein kinase C delta type (Homo sapiens) (Q05655 whole entry, looked up, the tested form may be a part): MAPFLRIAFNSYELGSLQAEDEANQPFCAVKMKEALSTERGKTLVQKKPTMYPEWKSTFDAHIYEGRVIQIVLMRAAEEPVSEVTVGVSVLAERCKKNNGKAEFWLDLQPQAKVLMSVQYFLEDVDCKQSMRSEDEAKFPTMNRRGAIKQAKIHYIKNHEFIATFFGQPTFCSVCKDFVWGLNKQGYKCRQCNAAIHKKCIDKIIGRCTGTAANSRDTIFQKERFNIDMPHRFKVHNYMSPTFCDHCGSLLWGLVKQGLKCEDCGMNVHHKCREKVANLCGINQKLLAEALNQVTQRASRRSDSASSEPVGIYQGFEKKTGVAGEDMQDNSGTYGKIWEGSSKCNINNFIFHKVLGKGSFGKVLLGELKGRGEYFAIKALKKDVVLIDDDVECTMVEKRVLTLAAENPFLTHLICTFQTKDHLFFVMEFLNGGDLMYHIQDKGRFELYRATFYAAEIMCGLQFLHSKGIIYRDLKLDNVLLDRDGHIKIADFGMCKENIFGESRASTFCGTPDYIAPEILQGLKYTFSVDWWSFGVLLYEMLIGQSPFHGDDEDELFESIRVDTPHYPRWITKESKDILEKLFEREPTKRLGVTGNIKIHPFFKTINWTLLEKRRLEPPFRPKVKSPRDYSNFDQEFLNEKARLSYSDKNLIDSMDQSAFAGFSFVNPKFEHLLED

Homo sapiens = species: Homo sapiens; experiment: Selectivity ratio of Ki for recombinant human PKC-epsilon to Ki for recombinant RasGRP1 C1 domain (unknown origin)
[5] = molecular target: Protein kinase C delta type (Homo sapiens) (UniProt Q05655); experiment: Activation of PKC-delta in HEK293 cells assessed as protein phosphorylation at S299 at 0.1 to 30 uM after 30 mins by Western blot analysis; format: cell-based
[6] = molecular target: Protein kinase C delta type (Homo sapiens) (UniProt Q05655); experiment: Activation of PKC-delta in human Ramos cells assessed as protein phosphorylation at S299 at 10000 nM after 30 mins by Western blot analysis; format: cell-based; outline: as §1
[7] = molecular target: T3, Protein kinase C epsilon type (Homo sapiens, UniProt Q02156); experiment: Displacement of [3H]PDBu from recombinant human PKC-epsilon after 5 mins by scintillation counting analysis in presence of phosphatidylserine
T3 sequence (Q02156 whole entry): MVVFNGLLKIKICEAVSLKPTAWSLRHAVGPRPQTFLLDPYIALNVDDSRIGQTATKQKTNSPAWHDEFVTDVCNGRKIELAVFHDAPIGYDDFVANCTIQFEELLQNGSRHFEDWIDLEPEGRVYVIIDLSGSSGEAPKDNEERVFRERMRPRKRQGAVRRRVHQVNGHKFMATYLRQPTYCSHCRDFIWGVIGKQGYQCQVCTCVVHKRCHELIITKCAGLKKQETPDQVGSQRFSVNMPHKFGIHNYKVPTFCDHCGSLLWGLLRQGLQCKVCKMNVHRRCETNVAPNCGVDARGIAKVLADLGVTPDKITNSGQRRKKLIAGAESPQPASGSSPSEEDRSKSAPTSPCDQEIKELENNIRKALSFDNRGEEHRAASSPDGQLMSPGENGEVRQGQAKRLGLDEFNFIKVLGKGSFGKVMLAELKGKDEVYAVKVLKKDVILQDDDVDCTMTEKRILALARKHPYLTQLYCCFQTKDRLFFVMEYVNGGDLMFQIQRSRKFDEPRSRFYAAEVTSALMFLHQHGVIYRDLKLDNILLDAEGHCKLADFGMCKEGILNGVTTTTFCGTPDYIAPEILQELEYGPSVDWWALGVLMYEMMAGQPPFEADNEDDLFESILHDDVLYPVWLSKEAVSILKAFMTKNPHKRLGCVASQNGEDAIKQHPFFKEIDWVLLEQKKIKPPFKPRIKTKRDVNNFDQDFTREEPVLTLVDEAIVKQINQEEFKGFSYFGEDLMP
Outline: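 [3H]PDBu binding competition with 100 μg/ml phosphatidylserine present; PKCα and RasGRP1-C1 assayed at 37°C for stability. Values are mean ± SEM of triplicate independent experiments.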

[8] = molecular target: T4, Protein kinase C alpha type (Homo sapiens, UniProt P17252); experiment: Binding affinity to recombinant human GFP-tagged PKC-alpha expressed in CHOK1 cells assessed as induction of protein translocation from plasma membrane to internal membrane at 10000 nM after 5 to 15 mins by confocal microscopic analysis; format: cell-based; conditions: CHO-K1
Outline: (§2)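 CHO-K1 cells were transiently transfected with human GFP-PKCα and imaged live by confocal microscopy 24 h later (488 nm excitation, 500–530 nm emission) every 30 s for 30 min after 10 μM ligand. Membrane/cytoplasm intensity ratio from 4 μm2 regions was normalized to time 0. n = 3–6.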

[9] = molecular target: T2, Ras guanyl-releasing protein 3 (Homo sapiens); experiment: Activation of RasGRP3 (unknown origin) overexpressed in HEK293 cells assessed as ERK1/2 phosphorylation at 1 to 10 uM after 30 mins by Western blot analysis; format: cell-based
[10] = molecular target: T4, Protein kinase C alpha type; experiment: Binding affinity to recombinant human GFP-tagged PKC-alpha expressed in CHOK1 cells assessed as induction of protein translocation from plasma membrane to internal membrane at 10000 nM after 2 to 5 mins by confocal microscopic analysis; format: cell-based; conditions: CHO-K1; outline: as §2

| Structure (SMILES) | Ki [1] | Activity [2] | Activity [3] | Activity [4] | Ratio Ki (Homo sapiens) | Activity [5] | Activity [6] | Ki [7] | Activity [8] | Activity [9] | Activity [10] |
| --- | --- | --- | --- | --- | --- | --- | --- | --- | --- | --- | --- |
| CCCC(CCC)C(=O)OCC1(CO)C/C(=C\c2cccc3ccn(C)c23)C(=O)O1 (configuration not stated) | 1.12 nM | inactive | Active | Active | 17 | Active | Active | 11.7 nM | Active |  |  |
| CCCC(CCC)C(=O)OCC1(CO)C/C(=C\c2cn(C)c3ccccc23)C(=O)O1 (configuration not stated) | 0.33 nM | inactive | Active | Active | 84 | Active | Active | 21.1 nM | Active | Active |  |
| CCCC(CCC)C(=O)OCC1(CO)C/C(=C\c2cccc3c2ccn3C)C(=O)O1 (configuration not stated) | 1.63 nM | Active | Active | Active | 9.4 | Active | Active | 14.6 nM | Active |  |  |

More lines, now with the values ahead:

| Ki [1] | Activity [2] | Activity [3] | Activity [4] | Ratio Ki (Homo sapiens) | Activity [5] | Activity [6] | Ki [7] | Activity [8] | Activity [9] | Activity [10] | Structure (SMILES) |
| --- | --- | --- | --- | --- | --- | --- | --- | --- | --- | --- | --- |
| 0.34 nM | inactive | Active | Active | 5.3 | Active | Active | 2.17 nM | Active |  |  | CCCC(CCC)C(=O)OCC1(CO)C/C(=C\c2ccc3c(ccn3C)c2)C(=O)O1 (configuration not stated) |
| 1.22 nM | Active | Active | Active | 9.3 | Active | Active | 8.08 nM | Active |  | Active | CCCC(CCC)C(=O)OCC1(CO)C/C(=C\c2ccc3ccn(C)c3c2)C(=O)O1 (configuration not stated) |
